Laboratory results published in ChEMBL document CHEMBL3351404, “Structure-Activity Studies Reveal the Oxazinone Ring Is a Determinant of Cytochrome P450 2B6 Activity Toward Efavirenz” (ACS Med Chem Lett, 2014).

Assays:
Cytochrome P450 1A2 [1] = biological target: T1, Cytochrome P450 1A2 (Homo sapiens, UniProt P05177); assay: Drug metabolism assessed as CYP1A2 (unknown origin)-mediated compound formation at 10 uM incubated for 60 mins in presence of NADPH by uHPLC-MS/MS method; assay type: ADME; conditions: 1 h
T1 sequence (P05177 whole entry): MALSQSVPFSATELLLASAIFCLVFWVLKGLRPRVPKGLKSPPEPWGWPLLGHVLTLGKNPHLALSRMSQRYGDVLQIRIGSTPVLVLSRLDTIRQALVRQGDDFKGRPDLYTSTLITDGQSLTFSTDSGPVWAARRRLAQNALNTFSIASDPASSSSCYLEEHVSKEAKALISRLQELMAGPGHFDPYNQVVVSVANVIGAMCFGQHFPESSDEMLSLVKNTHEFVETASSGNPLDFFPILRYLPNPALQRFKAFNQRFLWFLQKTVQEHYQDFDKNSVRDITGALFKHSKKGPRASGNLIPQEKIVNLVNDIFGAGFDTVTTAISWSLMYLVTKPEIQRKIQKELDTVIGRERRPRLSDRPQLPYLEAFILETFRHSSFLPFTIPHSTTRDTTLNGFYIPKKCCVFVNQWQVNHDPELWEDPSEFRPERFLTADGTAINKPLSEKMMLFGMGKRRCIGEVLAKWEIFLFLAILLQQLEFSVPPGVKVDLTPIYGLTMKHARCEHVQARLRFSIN
In short: (§1)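 Individual cDNA-expressed human P450s (CYP2B6 in insect microsomes) were incubated separately with each analogue at 10 μM. The enzyme panel covers the major drug-metabolizing P450s. Products were monitored as the metabolites first found in human liver microsome incubations, identified by m/z and retention time.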

Cytochrome P450 2B6 [2] = biological target: T2, Cytochrome P450 2B6 (Homo sapiens, UniProt P20813); assay: (§2) Inhibition of CYP2B6 (unknown origin) assessed as reduction in hydroxybupropion formation at 10 uM incubated for 10 mins by uHPLC-MS/MS method; assay type: ADME; conditions: 10 min, 10 µM
T2 sequence (P20813 whole entry): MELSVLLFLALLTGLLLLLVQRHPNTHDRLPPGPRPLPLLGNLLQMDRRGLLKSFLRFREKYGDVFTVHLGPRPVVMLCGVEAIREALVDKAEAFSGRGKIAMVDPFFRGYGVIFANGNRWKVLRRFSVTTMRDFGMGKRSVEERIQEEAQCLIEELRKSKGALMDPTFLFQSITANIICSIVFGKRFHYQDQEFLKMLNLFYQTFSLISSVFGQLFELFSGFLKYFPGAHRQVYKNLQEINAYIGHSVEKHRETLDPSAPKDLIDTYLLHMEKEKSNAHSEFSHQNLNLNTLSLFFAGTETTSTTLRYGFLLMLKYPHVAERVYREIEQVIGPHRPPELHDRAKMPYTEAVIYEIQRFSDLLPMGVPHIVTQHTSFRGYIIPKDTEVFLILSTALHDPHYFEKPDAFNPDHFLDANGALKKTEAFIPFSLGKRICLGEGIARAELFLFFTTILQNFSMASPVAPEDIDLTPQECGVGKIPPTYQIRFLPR
In short: (§3)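 CYP2B6 insect microsomes were coincubated with the probe substrate bupropion plus test compound at 10 μM. Hydroxybupropion formation was measured and compared with a vehicle control.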

Cytochrome P450 2D6 = Cytochrome P450 2D6 (Homo sapiens, UniProt P10635); assay: Drug metabolism assessed as CYP2D6 (unknown origin)-mediated compound formation at 10 uM incubated for 60 mins in presence of NADPH by uHPLC-MS/MS method; assay type: ADME; conditions: 1 h; in short: as §1
Cytochrome P450 2D6, sequence (P10635 whole entry): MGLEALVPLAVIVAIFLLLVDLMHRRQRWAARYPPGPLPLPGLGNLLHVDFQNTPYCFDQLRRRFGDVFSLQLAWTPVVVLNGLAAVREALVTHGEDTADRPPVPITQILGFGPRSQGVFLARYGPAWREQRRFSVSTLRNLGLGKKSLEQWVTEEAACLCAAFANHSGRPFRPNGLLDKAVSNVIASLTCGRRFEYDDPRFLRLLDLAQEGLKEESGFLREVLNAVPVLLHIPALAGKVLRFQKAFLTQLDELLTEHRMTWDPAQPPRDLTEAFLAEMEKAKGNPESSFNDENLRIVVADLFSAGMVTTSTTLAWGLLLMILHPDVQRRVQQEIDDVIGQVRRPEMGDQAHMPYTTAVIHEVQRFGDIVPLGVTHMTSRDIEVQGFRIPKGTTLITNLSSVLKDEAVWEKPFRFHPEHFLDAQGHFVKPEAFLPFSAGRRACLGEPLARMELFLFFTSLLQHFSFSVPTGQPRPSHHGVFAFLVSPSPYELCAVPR

[3] = Retention time of the compound by uHPLC-MS/MS method; assay type: physicochemical
In short: (§4)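 Metabolite identification in human liver microsome incubations with 10 μM substrate. Products were assigned by m/z (monooxygenated, dihydroxylated, N-dealkylated), uHPLC retention time and MS/MS fragment ions. Parallel incubations in isotopic water located the inserted oxygen from +2 shifts in fragment masses.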

Liver microsome [4] = assay: Drug metabolism in pooled human liver microsomes assessed as compound formation at 10 uM incubated for 60 mins in presence of NADPH by uHPLC-MS/MS method; assay type: ADME; conditions: 1 h; in short: as §4
Cytochrome P450 2C19 [5] = biological target: T3, Cytochrome P450 2C19 (Homo sapiens, UniProt P33261); assay: Drug metabolism assessed as CYP2C19 (unknown origin)-mediated compound formation at 10 uM incubated for 60 mins in presence of NADPH by uHPLC-MS/MS method; assay type: ADME; conditions: 1 h; in short: as §1
T3 sequence (P33261 whole entry): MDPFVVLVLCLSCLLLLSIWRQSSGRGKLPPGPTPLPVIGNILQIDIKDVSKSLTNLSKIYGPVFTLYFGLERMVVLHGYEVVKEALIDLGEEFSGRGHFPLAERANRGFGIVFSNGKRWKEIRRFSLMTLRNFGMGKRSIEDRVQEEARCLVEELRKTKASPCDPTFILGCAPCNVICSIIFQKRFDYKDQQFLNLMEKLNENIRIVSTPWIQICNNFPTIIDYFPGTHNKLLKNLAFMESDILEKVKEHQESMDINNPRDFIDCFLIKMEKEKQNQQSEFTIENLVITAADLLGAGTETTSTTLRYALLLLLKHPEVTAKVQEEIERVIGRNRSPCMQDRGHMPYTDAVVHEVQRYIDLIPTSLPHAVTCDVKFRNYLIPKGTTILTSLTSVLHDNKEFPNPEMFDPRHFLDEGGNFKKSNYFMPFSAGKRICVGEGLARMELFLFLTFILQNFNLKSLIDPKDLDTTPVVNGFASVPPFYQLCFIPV

Cytochrome P450 2C19 [6] = biological target: T3, Cytochrome P450 2C19; assay: Drug metabolism assessed as CYP2C19 (unknown origin)-mediated metabolite formation at 10 uM incubated for 60 mins in presence of NADPH by uHPLC-MS/MS method; assay type: ADME; conditions: 1 h; in short: as §1
Cytochrome P450 1A2 [7] = biological target: T1, Cytochrome P450 1A2; assay: Drug metabolism assessed as CYP1A2 (unknown origin)-mediated metabolite formation at 10 uM incubated for 60 mins in presence of NADPH by uHPLC-MS/MS method; assay type: ADME; conditions: 1 h; in short: as §1
Liver microsome [8] = assay: Drug metabolism in pooled human liver microsomes assessed as mono-oxygenated metabolite formation at 10 uM incubated for 60 mins in presence of NADPH by uHPLC-MS/MS method; assay type: ADME; conditions: 1 h; in short: as §4
Cytochrome P450 2B6 [9] = biological target: T2, Cytochrome P450 2B6; assay: Drug metabolism assessed as CYP2B6 (unknown origin)-mediated metabolite formation at 10 uM incubated for 60 mins in presence of NADPH by uHPLC-MS/MS method; assay type: ADME; conditions: 1 h; in short: as §1
Cytochrome P450 3A5 = Cytochrome P450 3A5 (Homo sapiens, UniProt P20815); assay: Drug metabolism assessed as CYP3A5 (unknown origin)-mediated metabolite formation at 10 uM incubated for 60 mins in presence of NADPH by uHPLC-MS/MS method; conditions: 1 h
Cytochrome P450 3A5, sequence (P20815 whole entry, looked up): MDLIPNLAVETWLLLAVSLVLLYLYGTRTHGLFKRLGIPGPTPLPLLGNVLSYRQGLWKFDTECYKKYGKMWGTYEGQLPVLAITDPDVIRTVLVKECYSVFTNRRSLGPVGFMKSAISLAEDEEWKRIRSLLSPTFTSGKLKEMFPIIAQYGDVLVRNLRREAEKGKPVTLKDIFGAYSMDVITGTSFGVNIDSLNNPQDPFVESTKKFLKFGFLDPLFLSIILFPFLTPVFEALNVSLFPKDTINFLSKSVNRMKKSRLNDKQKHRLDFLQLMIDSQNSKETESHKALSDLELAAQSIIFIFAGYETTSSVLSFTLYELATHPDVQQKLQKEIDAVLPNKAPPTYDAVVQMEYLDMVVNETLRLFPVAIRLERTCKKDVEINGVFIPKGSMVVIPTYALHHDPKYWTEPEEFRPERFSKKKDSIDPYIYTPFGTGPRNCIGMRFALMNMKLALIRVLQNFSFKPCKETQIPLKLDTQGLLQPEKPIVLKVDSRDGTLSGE

CYP2B6 [10] = biological target: T4, CYP2B6 (Homo sapiens, UniProt P20813); assay: Inhibition of CYP2B6 (unknown origin) assessed as reduction in hydroxybupropion formation by measuring remaining enzyme activity at 10 uM incubated for 10 mins by uHPLC-MS/MS method; assay type: ADME; conditions: probe bupropion (hydroxybupropion formation), read-out: Activity; in short: as §3
T4 sequence (P20813 whole entry): T2 sequence (P20813 whole entry)

Cytochrome P450 2B6 [11] = biological target: T2, Cytochrome P450 2B6; assay: Activity of CYP2B6 (unknown origin) assessed as maximum depletion rate constant pre-incubated for 5 mins in presence of NADPH by uHPLC-MS/MS based substrate depletion kinetics assay; assay type: ADME
In short: (§5)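 cDNA-expressed CYP2B6 in insect microsomes. Parent loss was followed over time by substrate depletion, chosen because several metabolites form. Km and maximum depletion rate constant (kdep max, min–1) were derived from depletion kinetics, and Vmax was expressed as pmol/min/pmol P450.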

Cytochrome P450 2B6 [12] = biological target: T2, Cytochrome P450 2B6; assay: Activity of CYP2B6 (unknown origin) assessed per pmol protein pre-incubated for 5 mins in presence of NADPH by uHPLC-MS/MS based substrate depletion kinetics assay; assay type: ADME; in short: as §5
CYP2B6 [13] = biological target: T4, CYP2B6; assay: Activity of CYP2B6 (unknown origin) pre-incubated for 5 mins in presence of NADPH by uHPLC-MS/MS based substrate depletion kinetics assay; assay type: ADME; conditions: CYP2B6 enzyme (unknown origin); in short: as §5
Liver microsome [14] = assay: Drug metabolism in pooled human liver microsomes assessed as compound formation at 10 uM incubated for 60 mins in presence of NADPH and using isotopic water by uHPLC-MS/MS method; assay type: ADME; conditions: 1 h; in short: as §4
CYP2B6 [15] = biological target: T4, CYP2B6; assay: as §2; assay type: ADME; conditions: CYP2B6 enzyme (unknown origin), probe bupropion (hydroxybupropion formation); in short: as §3
Liver microsome [16] = assay: Drug metabolism in pooled human liver microsomes assessed as mono-oxygenated metabolite formation at 10 uM incubated for 60 mins in presence of NADPH and using isotopic water by uHPLC-MS/MS method; assay type: ADME; conditions: 1 h; in short: as §4

SMILES | Drug metabolism (Cytochrome P450 1A2 [1]) | inhibition (INH) (Cytochrome P450 2B6 [2]) | Drug metabolism (Cytochrome P450 2D6) | Retention_time [3] [min] | Drug metabolism (Liver microsome [4]) | Drug metabolism (Cytochrome P450 2C19 [5]) | Drug metabolism (Cytochrome P450 2C19 [6]) | Drug metabolism (Cytochrome P450 1A2 [7]) | Drug metabolism (Liver microsome [8]) | Drug metabolism (Cytochrome P450 2B6 [9]) | Drug metabolism (Cytochrome P450 3A5) | activity at 10 min, 10 µM (CYP2B6 [10]) [%] | K (Cytochrome P450 2B6 [11]) [min⁻¹] | Vmax (Cytochrome P450 2B6 [12]) [pmol/min] | Km (CYP2B6 [13]) [µM] | Drug metabolism (Liver microsome [14]) | inhibition at 10 min, 10 µM (CYP2B6 [15]) [%] | Drug metabolism (Liver microsome [16])
Nc1ccc(Cl)cc1[C@](O)(C#CC1CC1)C(F)(F)F | metabolite_detected | Active | metabolite_detected | 7.25 | metabolite_detected | metabolite_detected | metabolite_detected | metabolite_detected | metabolite_detected | – | – | – | – | – | – | – | – | –
CCCC#CC1(C(F)(F)F)OC(=O)Nc2ccc(Cl)cc21 (racemic) | – | – | – | – | – | – | – | metabolite_detected | metabolite_detected | metabolite_detected | metabolite_detected | 27 | 0.0088 | 0.97 | 1.1 | – | – | –
OC1(C#C[C@]2(C(F)(F)F)OCNc3ccc(Cl)cc32)CC1 | – | – | – | 5 | metabolite_detected | – | – | – | – | – | – | – | – | – | – | metabolite_detected | – | –
O=C1Nc2ccc(Cl)cc2[C@@](C#CC2CC2)(C(F)(F)F)O1 [EFAVIRENZ] | – | – | – | – | – | – | – | – | – | – | – | – | 0.023 | 1 | 0.45 | – | 93 | –
O=C1Nc2ccc(Cl)cc2[C@@](/C=C/C2CC2)(C(F)(F)F)O1 | – | – | – | – | – | – | – | metabolite_detected | metabolite_detected | metabolite_detected | metabolite_detected | – | 0.0057 | 0.13 | 0.23 | – | – | –
Nc1ccc(Cl)cc1[C@@](O)(C#CC1CC1)C(F)(F)F | metabolite_detected | Active | metabolite_detected | 7.31 | metabolite_detected | metabolite_detected | metabolite_detected | metabolite_detected | metabolite_detected | – | – | – | – | – | – | – | – | –
FC(F)(F)[C@@]1(C#CC2CC2)OCNc2ccc(Cl)cc21 | – | – | – | – | – | – | metabolite_detected | – | metabolite_detected | metabolite_detected | – | 2 | 0.14 | 3.2 | 0.22 | – | – | metabolite_detected
